Laboratory results: ChEMBL document CHEMBL3352407, “Griseorhodins D-F, neuroactive intermediates and end products of post-PKS tailoring modification in Griseorhodin biosynthesis” (J Nat Prod, 2014)
The source made the active and inactive calls.

What was measured:
[1] = target: 5-hydroxytryptamine receptor 6 (Homo sapiens) (UniProt P50406); assay: Displacement of [3H]LSD from human serotonin 5-HT6 receptor expressed in HEK cells at 10 uM after 90 mins by microbeta counting analysis; format: cell-based; details: HEK293
How it was run: (§1)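 Primary radioligand displacement screen, run by PDSP/NIMH. Receptor panel includes muscarinic M1–M5. Activity threshold 10 μM. Targets with significant binding went on to secondary Ki assays.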

[2] = target: Alpha-1A adrenergic receptor (Homo sapiens) (UniProt P35348); assay: Displacement of [3H]prazosin from adrenergic alpha1A receptor (unknown origin) at 10 uM after 90 mins by microbeta counting analysis; how it was run: as §1
Alpha-1A adrenergic receptor (Homo sapiens), sequence (P35348 whole entry): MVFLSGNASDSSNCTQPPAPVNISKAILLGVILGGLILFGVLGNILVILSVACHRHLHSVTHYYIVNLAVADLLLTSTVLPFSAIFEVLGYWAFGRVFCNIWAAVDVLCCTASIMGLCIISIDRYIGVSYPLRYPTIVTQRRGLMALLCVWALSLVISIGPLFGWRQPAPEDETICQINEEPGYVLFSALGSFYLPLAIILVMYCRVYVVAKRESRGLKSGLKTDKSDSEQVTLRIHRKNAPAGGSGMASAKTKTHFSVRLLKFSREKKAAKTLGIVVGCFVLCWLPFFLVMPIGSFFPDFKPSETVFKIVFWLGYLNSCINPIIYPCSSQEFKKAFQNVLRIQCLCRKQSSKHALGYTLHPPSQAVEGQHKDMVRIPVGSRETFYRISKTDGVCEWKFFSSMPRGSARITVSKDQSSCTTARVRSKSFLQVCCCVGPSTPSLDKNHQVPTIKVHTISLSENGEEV

[3] = target: Delta-type opioid receptor (Homo sapiens) (UniProt P41143); assay: Displacement of [3H]DADLE from delta opioid receptor (unknown origin) expressed in HEK cells at 10 uM after 90 mins by microbeta counting analysis; format: cell-based; details: HEK293; how it was run: as §1
[4] = target: D(2) dopamine receptor (Homo sapiens) (UniProt P14416); assay: Displacement of [3H]N-methylspiperone from human dopamine D2 receptor at 10 uM after 90 mins by microbeta counting analysis; how it was run: as §1
[5] = target: 5-hydroxytryptamine receptor 2C (Homo sapiens) (UniProt P28335); assay: Displacement of [3H]Mesulergine from human serotonin 5-HT2C receptor expressed in Flp-IN HEK cells at 10 uM after 90 mins by microbeta counting analysis; format: cell-based; details: HEK293; how it was run: as §1
5-hydroxytryptamine receptor 2C (Homo sapiens), sequence (P28335 whole entry): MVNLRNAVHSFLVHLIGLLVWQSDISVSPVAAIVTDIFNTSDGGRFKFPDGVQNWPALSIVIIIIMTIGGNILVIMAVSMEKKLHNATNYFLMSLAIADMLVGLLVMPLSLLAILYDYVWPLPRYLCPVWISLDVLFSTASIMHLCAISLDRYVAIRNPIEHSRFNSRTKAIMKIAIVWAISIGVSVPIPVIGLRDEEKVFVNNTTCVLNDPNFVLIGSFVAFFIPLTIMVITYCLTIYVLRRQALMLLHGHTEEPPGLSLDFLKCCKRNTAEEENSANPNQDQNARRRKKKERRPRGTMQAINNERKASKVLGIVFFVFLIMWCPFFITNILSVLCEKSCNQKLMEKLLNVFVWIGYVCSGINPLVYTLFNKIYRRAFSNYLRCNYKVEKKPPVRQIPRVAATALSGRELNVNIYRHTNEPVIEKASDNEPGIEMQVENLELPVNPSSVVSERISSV

[6] = target: Alpha-1D adrenergic receptor (Homo sapiens) (UniProt P25100); assay: Displacement of [3H]prazosin from adrenergic alpha1D receptor (unknown origin) at 10 uM after 90 mins by microbeta counting analysis; how it was run: as §1
Alpha-1D adrenergic receptor (Homo sapiens), sequence (P25100 whole entry): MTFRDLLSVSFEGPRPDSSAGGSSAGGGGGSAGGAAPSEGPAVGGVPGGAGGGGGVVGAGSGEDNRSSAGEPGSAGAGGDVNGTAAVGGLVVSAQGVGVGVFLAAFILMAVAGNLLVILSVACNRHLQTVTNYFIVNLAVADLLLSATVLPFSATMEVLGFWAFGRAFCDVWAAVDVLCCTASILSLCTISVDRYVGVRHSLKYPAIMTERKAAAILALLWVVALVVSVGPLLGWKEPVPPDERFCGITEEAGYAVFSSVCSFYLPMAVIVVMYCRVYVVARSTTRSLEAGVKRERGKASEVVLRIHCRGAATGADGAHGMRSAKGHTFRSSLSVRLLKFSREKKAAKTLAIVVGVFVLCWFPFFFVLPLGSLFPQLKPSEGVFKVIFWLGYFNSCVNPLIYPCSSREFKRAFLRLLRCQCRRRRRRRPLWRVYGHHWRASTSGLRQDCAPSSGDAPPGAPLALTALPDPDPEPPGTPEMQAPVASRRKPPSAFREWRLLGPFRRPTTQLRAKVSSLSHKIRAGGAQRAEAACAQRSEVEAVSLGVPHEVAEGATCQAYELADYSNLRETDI

[7] = target: D(1A) dopamine receptor (Homo sapiens) (UniProt P21728); assay: Displacement of [3H]SCH23390 from human dopamine D1 receptor expressed in HEKT cells at 10 uM after 90 mins by microbeta counting analysis; format: cell-based; how it was run: as §1
[8] = target: D(1B) dopamine receptor (Homo sapiens) (UniProt P21918); assay: Displacement of [3H]SCH23390 from human dopamine D5 receptor expressed in HEKT cells at 10 uM after 90 mins by microbeta counting analysis; format: cell-based; how it was run: as §1
[9] = target: Muscarinic acetylcholine receptor M3 (Homo sapiens) (UniProt P20309); assay: Binding affinity to human M3 receptor expressed in CHO Flp-In cells at 10 uM after 90 mins by microbeta counting analysis; format: cell-based; how it was run: as §1
[10] = target: Histamine H4 receptor (Homo sapiens) (UniProt Q9H3N8); assay: Displacement of [3H]histamine from human H4 histamine receptor expressed in HEK cells at 10 uM after 90 mins by microbeta counting analysis; format: cell-based; details: HEK293; how it was run: as §1
Histamine H4 receptor (Homo sapiens), sequence (Q9H3N8 whole entry): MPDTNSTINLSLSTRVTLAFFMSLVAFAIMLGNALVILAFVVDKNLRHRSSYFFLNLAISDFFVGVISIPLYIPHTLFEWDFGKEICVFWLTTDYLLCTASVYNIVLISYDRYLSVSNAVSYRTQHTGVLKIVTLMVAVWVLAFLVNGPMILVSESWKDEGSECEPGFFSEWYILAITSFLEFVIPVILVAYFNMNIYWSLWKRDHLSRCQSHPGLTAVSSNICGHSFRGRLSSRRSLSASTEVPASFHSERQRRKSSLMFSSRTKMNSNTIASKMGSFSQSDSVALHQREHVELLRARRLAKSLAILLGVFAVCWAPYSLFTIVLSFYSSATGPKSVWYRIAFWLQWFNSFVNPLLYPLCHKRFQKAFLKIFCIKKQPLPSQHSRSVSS

[11] = target: Muscarinic acetylcholine receptor M5 (Homo sapiens) (UniProt P08912); assay: Binding affinity to human M5 receptor expressed in CHO cells at 10 uM after 90 mins by microbeta counting analysis; format: cell-based; how it was run: as §1
Muscarinic acetylcholine receptor M5 (Homo sapiens), sequence (P08912 whole entry): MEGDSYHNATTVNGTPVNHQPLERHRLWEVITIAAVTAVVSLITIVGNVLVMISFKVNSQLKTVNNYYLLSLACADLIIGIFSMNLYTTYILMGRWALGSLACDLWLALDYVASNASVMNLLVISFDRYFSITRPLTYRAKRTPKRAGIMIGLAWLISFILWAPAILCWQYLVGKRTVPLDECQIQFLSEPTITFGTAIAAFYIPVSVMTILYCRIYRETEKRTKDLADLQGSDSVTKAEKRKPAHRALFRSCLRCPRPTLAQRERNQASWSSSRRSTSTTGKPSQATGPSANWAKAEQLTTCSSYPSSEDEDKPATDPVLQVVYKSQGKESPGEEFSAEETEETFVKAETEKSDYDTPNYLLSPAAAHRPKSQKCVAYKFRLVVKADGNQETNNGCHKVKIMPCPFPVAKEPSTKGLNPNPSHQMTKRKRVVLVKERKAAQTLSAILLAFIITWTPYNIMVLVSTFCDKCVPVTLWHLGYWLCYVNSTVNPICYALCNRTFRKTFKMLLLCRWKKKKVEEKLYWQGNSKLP

[12] = target: D(3) dopamine receptor (Rattus norvegicus) (UniProt P19020); assay: Displacement of [3H]N-methylspiperone from rat dopamine D3 receptor expressed in HEKT cells at 10 uM after 90 mins by microbeta counting analysis; format: cell-based; how it was run: as §1
[13] = target: Alpha-1B adrenergic receptor (Homo sapiens) (UniProt P35368); assay: Displacement of [3H]prazosin from adrenergic alpha1B receptor (unknown origin) expressed in HEKT cells at 10 uM after 90 mins by microbeta counting analysis; format: cell-based; how it was run: as §1
[14] = target: Muscarinic acetylcholine receptor M2 (Homo sapiens) (UniProt P08172); assay: Binding affinity to human M2 receptor expressed in CHO cells at 10 uM after 90 mins by microbeta counting analysis; format: cell-based; how it was run: as §1
Muscarinic acetylcholine receptor M2 (Homo sapiens), sequence (P08172 whole entry): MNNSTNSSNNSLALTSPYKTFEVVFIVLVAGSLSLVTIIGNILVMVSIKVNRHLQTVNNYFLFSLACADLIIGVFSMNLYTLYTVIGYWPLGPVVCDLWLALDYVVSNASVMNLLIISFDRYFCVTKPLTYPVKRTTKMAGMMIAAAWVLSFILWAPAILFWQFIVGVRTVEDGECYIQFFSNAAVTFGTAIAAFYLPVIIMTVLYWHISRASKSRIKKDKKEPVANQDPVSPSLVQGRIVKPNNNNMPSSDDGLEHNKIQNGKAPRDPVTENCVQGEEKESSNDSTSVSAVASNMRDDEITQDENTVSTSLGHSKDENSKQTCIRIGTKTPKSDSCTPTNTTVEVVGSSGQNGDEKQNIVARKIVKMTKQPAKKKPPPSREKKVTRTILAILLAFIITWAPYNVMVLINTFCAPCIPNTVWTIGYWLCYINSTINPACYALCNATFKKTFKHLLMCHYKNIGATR

[15] = target: 5-hydroxytryptamine receptor 7 (Homo sapiens) (UniProt P34969); assay: Displacement of [3H]LSD from human serotonin 5-HT7 receptor expressed in HEK cells at 10 uM after 90 mins by microbeta counting analysis; format: cell-based; details: HEK293; how it was run: as §1
[16] = target: Alpha-2B adrenergic receptor (Homo sapiens) (UniProt P18089); assay: Displacement of [3H]rauwolscine from adrenergic alpha2B receptor (unknown origin) expressed in HEKT cells at 10 uM after 90 mins by microbeta counting analysis; format: cell-based; how it was run: as §1
[17] = target: 5-hydroxytryptamine receptor 1A (Homo sapiens) (UniProt P08908); assay: Displacement of [3H]Way100635 from human serotonin 5-HT1A receptor expressed in CHO cells at 10 uM after 90 mins by microbeta counting analysis; format: cell-based; how it was run: as §1
[18] = target: Beta-2 adrenergic receptor (Homo sapiens) (UniProt P07550); assay: Displacement of [3H]CGP12177 from human adrenergic beta2 receptor expressed in HEK Flp-In cells at 10 uM after 90 mins by microbeta counting analysis; format: cell-based; details: HEK293; how it was run: as §1
[19] = target: Beta-1 adrenergic receptor (Homo sapiens) (UniProt P08588); assay: Binding affinity to human adrenergic beta1 receptor expressed in CHO Flp-In cells at 10 uM after 90 mins by microbeta counting analysis; format: cell-based; how it was run: as §1
[20] = target: Alpha-2A adrenergic receptor (Homo sapiens) (UniProt P08913); assay: Displacement of [3H]rauwolscine from adrenergic alpha2A receptor (unknown origin) expressed in MDCK cells at 10 uM after 90 mins by microbeta counting analysis; format: cell-based; how it was run: as §1
[21] = target: Alpha-2C adrenergic receptor (Homo sapiens) (UniProt P18825); assay: Displacement of [3H]rauwolscine from adrenergic alpha2C receptor (unknown origin) expressed in MDCK cells at 10 uM after 90 mins by microbeta counting analysis; format: cell-based; how it was run: as §1
[22] = target: Sigma non-opioid intracellular receptor 1 (Rattus norvegicus) (UniProt Q9R0C9); assay: Displacement of [3H]pentazocine from rat sigma1 receptor at 10 uM after 90 mins by microbeta counting analysis; how it was run: as §1
Sigma non-opioid intracellular receptor 1 (Rattus norvegicus), sequence (Q9R0C9 whole entry): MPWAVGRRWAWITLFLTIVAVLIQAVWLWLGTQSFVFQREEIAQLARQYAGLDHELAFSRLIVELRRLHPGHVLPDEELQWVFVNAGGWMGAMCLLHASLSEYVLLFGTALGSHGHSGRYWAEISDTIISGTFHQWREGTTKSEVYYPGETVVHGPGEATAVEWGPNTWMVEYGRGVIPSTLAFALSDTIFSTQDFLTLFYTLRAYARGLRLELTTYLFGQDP

[23] = target: 5-hydroxytryptamine receptor 2B (Homo sapiens) (UniProt P41595); assay: Displacement of [3H]LSD from human serotonin 5-HT2B receptor expressed in HEK cells at 10 uM after 90 mins by microbeta counting analysis; format: cell-based; details: HEK293; how it was run: as §1
[24] = target: Histamine H2 receptor (Homo sapiens) (UniProt P25021); assay: Binding affinity to human H2 histamine receptor expressed in HEK cells at 10 uM after 90 mins by microbeta counting analysis; format: cell-based; details: HEK293; how it was run: as §1
[25] = target: Mu-type opioid receptor (Homo sapiens) (UniProt P35372); assay: Displacement of [3H]DAMGO from mu opioid receptor (unknown origin) expressed in HEK cells at 10 uM after 90 mins by microbeta counting analysis; format: cell-based; details: HEK293; how it was run: as §1
[26] = target: GABA-A receptor; anion channel (Homo sapiens) (UniProt P14867+P47870+P18507+P28472+P48169+Q99928+Q9UN88+P34903+O00591+O14764+Q8N1C3+P18505+P78334+P47869+P31644+Q16445); assay: Displacement of [3H]Muscimol from rat GABAA receptor at 10 uM after 90 mins by microbeta counting analysis; format: protein-complex assay; details: target entry is the homologue from another species; how it was run: as §1
[27] = target: 5-hydroxytryptamine receptor 3A (Homo sapiens) (UniProt P46098); assay: Displacement of [3H]GR65630 from human serotonin 5-HT3 receptor expressed in HEKT cells at 10 uM after 90 mins by microbeta counting analysis; format: cell-based; how it was run: as §1
[28] = target: D(4) dopamine receptor (Homo sapiens) (UniProt P21917); assay: Displacement of [3H]N-methylspiperone from human dopamine D4 receptor at 10 uM after 90 mins by microbeta counting analysis; how it was run: as §1
[29] = target: Histamine H1 receptor (Homo sapiens) (UniProt P35367); assay: Displacement of [3H]pyrilamine from human H1 histamine receptor expressed in HEK cells at 10 uM after 90 mins by microbeta counting analysis; format: cell-based; details: HEK293; how it was run: as §1
[30] = target: Muscarinic acetylcholine receptor M1 (Homo sapiens) (UniProt P11229); assay: Binding affinity to human M1 receptor expressed in CHO cells at 10 uM after 90 mins by microbeta counting analysis; format: cell-based; how it was run: as §1
Rattus norvegicus [31] = species on record: Rattus norvegicus; assay: Displacement of [3H]DTG from rat sigma2 receptor at 10 uM after 90 mins by microbeta counting analysis; how it was run: as §1
Rattus norvegicus [32] = species on record: Rattus norvegicus; assay: Binding affinity to rat GABAB receptor at 10 uM after 90 mins by microbeta counting analysis; how it was run: as §1
[33] = target: 5-hydroxytryptamine receptor 1B (Homo sapiens) (UniProt P28222); assay: Displacement of [3H]5-CT from human serotonin 5-HT1B receptor expressed in HEK cells at 10 uM after 90 mins by microbeta counting analysis; format: cell-based; details: HEK293; how it was run: as §1
[34] = target: Voltage-gated L-type calcium channel (Rattus norvegicus, UniProt P22002+Q02485+P27732); assay: Binding affinity to rat calcium channel at 10 uM after 90 mins by microbeta counting analysis; details: 1.5 h; how it was run: as §1
[35] = target: 5-hydroxytryptamine receptor 1D (Homo sapiens) (UniProt P28221); assay: Displacement of [3H]5-CT from human serotonin 5-HT1D receptor expressed in HEKT cells at 10 uM after 90 mins by microbeta counting analysis; format: cell-based; how it was run: as §1
[36] = target: 5-hydroxytryptamine receptor 1E (Homo sapiens) (UniProt P28566); assay: Displacement of [3H]5-HT from human serotonin 5-HT1E receptor expressed in HEK cells at 10 uM after 90 mins by microbeta counting analysis; format: cell-based; details: HEK293; how it was run: as §1
[37] = target: Kappa-type opioid receptor (Homo sapiens) (UniProt P41145); assay: Displacement of [3H]U69593 from kappa opioid receptor (unknown origin) expressed in HEK cells at 10 uM after 90 mins by microbeta counting analysis; format: cell-based; details: HEK293; how it was run: as §1
Kappa-type opioid receptor (Homo sapiens), sequence (P41145 whole entry): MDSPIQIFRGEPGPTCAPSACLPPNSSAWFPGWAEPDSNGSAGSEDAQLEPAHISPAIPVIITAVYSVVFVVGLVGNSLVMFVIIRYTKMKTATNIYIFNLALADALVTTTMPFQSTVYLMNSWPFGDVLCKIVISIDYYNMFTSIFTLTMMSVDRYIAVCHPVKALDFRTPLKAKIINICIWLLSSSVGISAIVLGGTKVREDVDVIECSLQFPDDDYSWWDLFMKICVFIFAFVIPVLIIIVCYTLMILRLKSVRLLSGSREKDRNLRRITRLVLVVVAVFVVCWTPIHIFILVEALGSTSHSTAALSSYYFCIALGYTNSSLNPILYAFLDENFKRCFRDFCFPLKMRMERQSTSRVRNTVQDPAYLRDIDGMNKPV

[38] = target: Sodium-dependent dopamine transporter (Homo sapiens) (UniProt Q01959); assay: Displacement of [3H]WIN35428 from human DAT expressed in HEK cells at 10 uM after 90 mins by microbeta counting analysis; format: cell-based; details: HEK293
Sodium-dependent dopamine transporter (Homo sapiens), sequence (Q01959 whole entry): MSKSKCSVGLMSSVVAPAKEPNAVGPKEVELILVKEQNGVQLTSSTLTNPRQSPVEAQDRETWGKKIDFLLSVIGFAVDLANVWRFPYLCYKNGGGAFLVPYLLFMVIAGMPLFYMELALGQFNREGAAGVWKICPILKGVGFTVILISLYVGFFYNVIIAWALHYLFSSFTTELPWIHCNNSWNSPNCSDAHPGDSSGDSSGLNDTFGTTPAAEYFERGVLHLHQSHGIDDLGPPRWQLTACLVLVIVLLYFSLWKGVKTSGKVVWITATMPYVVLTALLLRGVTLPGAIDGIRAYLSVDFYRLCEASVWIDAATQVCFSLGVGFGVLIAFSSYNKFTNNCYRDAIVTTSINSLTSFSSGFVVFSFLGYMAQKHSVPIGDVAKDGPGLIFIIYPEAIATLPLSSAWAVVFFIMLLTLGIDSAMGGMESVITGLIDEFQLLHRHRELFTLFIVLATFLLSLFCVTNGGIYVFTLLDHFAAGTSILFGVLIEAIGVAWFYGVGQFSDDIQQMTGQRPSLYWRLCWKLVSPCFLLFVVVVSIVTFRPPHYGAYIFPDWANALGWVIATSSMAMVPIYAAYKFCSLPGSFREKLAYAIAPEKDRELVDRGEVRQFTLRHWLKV

[39] = target: 5-hydroxytryptamine receptor 2A (Homo sapiens) (UniProt P28223); assay: Displacement of [3H]ketanserin from human serotonin 5-HT2A receptor expressed in HEKT cells at 10 uM after 90 mins by microbeta counting analysis; format: cell-based; how it was run: as §1
5-hydroxytryptamine receptor 2A (Homo sapiens), sequence (P28223 whole entry): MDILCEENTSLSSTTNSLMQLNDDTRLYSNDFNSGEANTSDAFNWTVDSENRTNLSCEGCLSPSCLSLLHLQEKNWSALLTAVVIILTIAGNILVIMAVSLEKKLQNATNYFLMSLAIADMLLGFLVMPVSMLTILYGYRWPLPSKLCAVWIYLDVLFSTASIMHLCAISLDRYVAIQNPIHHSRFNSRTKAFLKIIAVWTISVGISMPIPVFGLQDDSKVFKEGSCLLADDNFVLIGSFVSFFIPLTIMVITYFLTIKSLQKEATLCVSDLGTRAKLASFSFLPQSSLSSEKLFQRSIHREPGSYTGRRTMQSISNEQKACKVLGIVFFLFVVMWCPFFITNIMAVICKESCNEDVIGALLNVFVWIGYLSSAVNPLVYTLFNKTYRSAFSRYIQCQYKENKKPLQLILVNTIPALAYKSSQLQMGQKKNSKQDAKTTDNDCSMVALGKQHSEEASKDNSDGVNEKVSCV

[40] = target: 5-hydroxytryptamine receptor 4 (Homo sapiens) (UniProt Q13639); assay: Displacement of [3H]GR113808 from human serotonin 5-HT4 receptor at 10 uM after 90 mins by microbeta counting analysis; how it was run: as §1
5-hydroxytryptamine receptor 4 (Homo sapiens), sequence (Q13639 whole entry): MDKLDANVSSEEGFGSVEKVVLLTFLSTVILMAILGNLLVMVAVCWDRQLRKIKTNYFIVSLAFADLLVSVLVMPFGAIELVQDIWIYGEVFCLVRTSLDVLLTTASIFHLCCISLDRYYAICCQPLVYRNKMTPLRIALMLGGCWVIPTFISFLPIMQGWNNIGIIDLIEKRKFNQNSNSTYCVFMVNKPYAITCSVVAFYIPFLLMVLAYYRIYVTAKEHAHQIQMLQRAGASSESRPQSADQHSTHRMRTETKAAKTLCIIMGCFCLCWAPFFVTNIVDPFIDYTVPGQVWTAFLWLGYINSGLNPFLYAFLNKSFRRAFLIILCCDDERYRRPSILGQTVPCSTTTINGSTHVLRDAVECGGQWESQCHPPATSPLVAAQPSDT

[41] = target: 5-hydroxytryptamine receptor 5A (Homo sapiens) (UniProt P47898); assay: Displacement of [3H]LSD from human serotonin 5-HT5A receptor expressed in Flp-In CHO cells at 10 uM after 90 mins by microbeta counting analysis; format: cell-based; how it was run: as §1
DRG neuron = assay: Increase in Ca2+ uptake in mouse DRG neurons at 20 ug/ml by Fura-2 dye-based fluorescence microscopy; format: functional
How it was run: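 Mouse DRG cells plated in medium with additives and loaded with the Ca2+ dye Fura-2 AM. Compound applied directly at 20 μg/mL. Read-out is the fraction of cells showing a rise in Ca2+ concentration.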

[42] = target: Sodium-dependent noradrenaline transporter (Homo sapiens) (UniProt P23975); assay: Displacement of [3H]nisoxetine from NET (unknown origin) expressed in HEK cells at 10 uM after 90 mins by microbeta counting analysis; format: cell-based; details: HEK293; how it was run: as §1
[43] = target: Muscarinic acetylcholine receptor M4 (Homo sapiens) (UniProt P08173); assay: Binding affinity to human M4 receptor expressed in CHO cells at 10 uM after 90 mins by microbeta counting analysis; format: cell-based; how it was run: as §1
[44] = target: Beta-3 adrenergic receptor (Homo sapiens) (UniProt P13945); assay: Binding affinity to human adrenergic beta3 receptor expressed in HEK Flp-In cells at 10 uM after 90 mins by microbeta counting analysis; format: cell-based; details: HEK293; how it was run: as §1
[45] = target: Sodium-dependent serotonin transporter (Homo sapiens) (UniProt P31645); assay: Displacement of [3H]citalopram from SERT (unknown origin) expressed in HEK cells at 10 uM after 90 mins by microbeta counting analysis; format: cell-based; details: HEK293; how it was run: as §1
[46] = target: Histamine H3 receptor (Homo sapiens) (UniProt Q9Y5N1); assay: Displacement of [3H]alpha-methylhistamine from human H3 histamine receptor expressed in HEK cells at 10 uM after 90 mins by microbeta counting analysis; format: cell-based; details: HEK293; how it was run: as §1

COC(=O)CCc1cc2cc(C)oc(=O)c2c(O)c1O
Activity [1]: inactive
Activity [2]: inactive
Activity [3]: inactive
Activity [4]: inactive
Activity [5]: inactive
Activity [6]: inactive
Activity [7]: inactive
Activity [8]: inactive
Activity [9]: inactive
Activity [10]: inactive
Activity [11]: inactive
Activity [12]: inactive
Activity [13]: inactive
Activity [14]: inactive
Activity [15]: inactive
Activity [16]: inactive
Activity [17]: inactive
Activity [18]: inactive
Activity [19]: inactive
Activity [20]: inactive
Activity [21]: inactive
Activity [22]: inactive
Activity [23]: inactive
Activity [24]: inactive
Activity [25]: inactive
Activity [26]: inactive
Activity [27]: inactive
Activity [28]: inactive
Activity [29]: inactive
Activity [30]: inactive
Activity (Rattus norvegicus [31]): inactive
Activity (Rattus norvegicus [32]): inactive
Activity [33]: inactive
Activity [34]: Not Active
Activity [35]: inactive
Activity [36]: inactive
Activity [37]: inactive
Activity [38]: inactive
Activity [39]: inactive
Activity [40]: inactive
Activity [41]: inactive
Activity (DRG neuron): Active
Activity [42]: inactive
Activity [43]: inactive
Activity [44]: inactive
Activity [45]: inactive
Activity [46]: inactive
